# Screening results: PubChem BioAssay, several laboratories
# aDG glyco up: activators of alpha-DG glycosylation, primary screen, uHTS, Pro5-aDG cells, AlphaScreen; alpha-DG glycosylation AlphaScreen (IIH6); 0% Pro5, 100% B10-LARGE cell signal; activation, % at 10 µM; 360,000 compounds, 0.22% hits; AID 624168, 2012;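 active = activation of at least 8% versus controls, or a plate z-score of at least 8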;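 note: Pro5 are CHO cells carrying HIG-tagged alpha-DG that lacks glycosylation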
# NPR2 activator: human GC-B receptor activators, primary screen, HEK293 GC-B cells, cGMP TR-FRET, EC30 CNP | 0% at EC30 CNP, 100% saturating CNP | 370,000 compounds, 0.11% hits | activation, % at 10 µM | Atrial natriuretic peptide receptor 2 (Homo sapiens), P20594;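 active = activation at 10 µM reaching about 35% in either raw or pattern-adjusted values, limit read from the data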
# GC-A act: GC-A stimulated cGMP production enhancers – HEK293 GC-A cells, cGMP TR-FRET, EC30 ANP, primary screen; 370,000 compounds, 0.14% hits; activation, % at 10 µM; AID 1671463, 2021; 0% at EC30 ANP, 100% saturating ANP; in the data active = activation above about 40%
# GRIN3A LBD mod: binders of NR3A ligand-binding domain, primary screen, biophysical, differential scanning fluorimetry, uHTS; NR3A LBD differential scanning fluorimetry, Tm shift; 0% = protein alone, 100% = glycine-bound protein; AID 1259313, 2017; Glutamate receptor ionotropic, NMDA 3A (GRIN3A) ligand-binding domain; 340,000 compounds, 2.5% hits; Tm shift relative to glycine control, % at 25 µM;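 active = melting temperature shift of at least 10% of the positive control shift, at one fixed dose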
# JMJD2C inh: inhibitors of GASC-1 histone demethylase, primary screen, biochemical, fluorescence, DELFIA europium. GST-JMJD2C(1-420) H3K9me3 demethylation. inhibition, % at 2.35 µM. 330,000 compounds, 0.069% hits. AID 2099, 2009;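 active = more than half of a compound's replicate wells show inhibition beyond 50%, single wells judged on their own value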;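 note: signal counts dimethyl H3K9 product captured on neutravidin plate; 0% = median of DMSO wells and 100% = 0.3 times that DMSO median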
# Target sequence (Q9H3R0 1-420 limits assumed): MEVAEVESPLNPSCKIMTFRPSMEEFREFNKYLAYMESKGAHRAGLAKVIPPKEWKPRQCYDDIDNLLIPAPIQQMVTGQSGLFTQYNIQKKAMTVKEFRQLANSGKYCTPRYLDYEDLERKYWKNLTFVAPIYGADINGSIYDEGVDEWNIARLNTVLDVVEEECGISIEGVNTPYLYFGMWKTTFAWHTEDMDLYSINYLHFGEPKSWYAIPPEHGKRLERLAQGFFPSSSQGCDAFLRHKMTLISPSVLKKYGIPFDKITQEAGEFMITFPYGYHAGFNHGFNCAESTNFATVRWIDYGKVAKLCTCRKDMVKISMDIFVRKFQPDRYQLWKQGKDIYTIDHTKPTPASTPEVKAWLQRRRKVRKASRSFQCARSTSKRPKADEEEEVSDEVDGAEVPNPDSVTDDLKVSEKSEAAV
# Lipid droplet: inhibitors of hepatocyte lipid droplet formation, primary screen, imaging, high-throughput imaging, BODIPY stain. AML12 mouse hepatocytes, oleate lipid droplets. inhibition, % at 6.5 µM. 240,000 compounds, 0.4% hits. AID 1656, 2009;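 active = lipid droplet intensity inhibited by at least 50%, with more than 500 cells counted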
#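 Assay system: AML12 mouse liver cells | Compound: 6.5 µM single-point dosing | Schedule: Overnight exposure | Technique: Fluorescence imaging, 20x objective, two fields per well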
# Starred values were filed as active, the others as inactive; nt = no result given. Hits are enriched below; roughly 3% of the tested compounds scored in any of these assays.
SMILES,aDG glyco up,NPR2 activator,GC-A act,GRIN3A LBD mod,JMJD2C inh,Lipid droplet
Cc1nc2sc(C(=O)NCc3nccs3)c(N)c2c(C)c1Cl,nt,6,11,nt,nt,nt
C=CCN1C(=O)[C@H](CC(=O)NCC23CC4CC(CC(C4)C2)C3)[C@@]2(C(=O)OC)CCCCC=C12,nt,1,-1,nt,nt,nt
c1ccc(OCc2nc(-c3cccs3)no2)cc1,0,-3,1,1,-1,18
Cc1ccc(CN2CC(C(=O)NCCCSc3ccccc3)CC2=O)cc1 (stereo unspecified),0,-2,3,0,-10,-18
CCc1nnc(NC(=O)CSc2ccc(-c3nc4ccccc4[nH]3)cn2)s1,0,2,7,19*,-5,nt
CCCc1nc2sc3ccccc3c(=O)c2c(=O)n1Cc1ccc(OC)cc1,0,4,7,15*,-3,22
CCC(C)C1/C=C\CC(NC(=O)OCC2c3ccccc3-c3ccccc32)CC(=O)N1Cc1ccccc1 (stereo unspecified),0,nt,nt,1,nt,nt
COc1ccc(OC)c(NC(=O)c2ccccc2N(Cc2ccccc2)C(=O)C(C)Cl)c1 (stereo unspecified),nt,-11,1,nt,nt,nt
O=S(=O)(Nc1ccc(-c2csc(-c3ccccc3)n2)cc1)c1ccccc1,0,-8,0,20*,1,-4
CC(C)OC(=O)c1sc2nc(-c3ccccc3)ccc2c1N,1,-2,4,4,3,nt
Cc1cc(C)nc(N/N=C/c2ccccc2OCc2ccccc2)n1,0,-7,1,12*,3,-1
COC(=O)[C@]12C[C@H](CC(=O)NCC3CCCCC3)C(=O)N(Cc3cccc4ccccc34)C1=C[C@H](C(C)C)O[C@@H]2C1CC1,nt,-2,-4,nt,nt,nt
C=C(CN(C)C)C(=O)c1cc(OC)c(OC)cc1OC,0,2,16,-2,nt,nt
O=c1c(Cl)c(Cl)cnn1Cc1nnc(-c2ccc(Cl)cc2)o1,-1,9,49*,-3,-13,-3
COc1cc(NCCCn2ccc(NC(=O)OCc3ccccc3)nc2=O)cc(OC)c1OC,1,1,-5,17*,nt,nt
CCOC(=O)COc1ccc(/C=C2\NC(=S)N(CC)C2=O)cc1,0,51*,44*,2,4,9
COc1ccccc1-c1ccc(Nc2cccc(C(F)(F)F)c2)nn1,0,4,-1,-2,9,-12
COc1cc2ncnc(NCc3ccccc3C)c2cc1OC,1,-3,9,-4,-6,46
O=C(NCc1cccnc1)O[C@H]1CC[C@@]23CCCN2C(=O)CCC[C@H]3C1,nt,-2,-1,nt,nt,nt
C/C(=N\Nc1nc2ccccc2[nH]1)c1ccc(Cl)s1,1,-5,-1,16*,-4,11
Cc1c(C(=O)Nc2cccc([N+](=O)[O-])c2)csc1-c1ccccc1,3,-7,-5,13*,17,nt
O=C(CCc1ccccc1)N[C@H]1[C@@H](OC(=O)c2cnccn2)CCC[C@@]12C(=O)N(Cc1ccccc1)c1ccccc12,nt,-15,-4,nt,nt,nt
Cc1cccc(C)c1-n1nnnc1C1c2ccccc2OCC(=O)N1Cc1ccc(F)cc1 (stereo unspecified),nt,-12,-10,nt,nt,nt
O=C1Cn2nnc(-c3ccccc3)c2C2c3cc(Br)ccc3CCN12 (stereo unspecified),nt,-10,-6,nt,nt,nt
Cc1ccc(C)c(-c2cc(C(=O)Nc3cccnc3)c3ccccc3n2)c1,0,6,-1,11*,3,-2
Cc1ccc(CNc2nc(C)nc3sc4c(c23)CCC4)cc1,3,45*,40*,-2,-1,nt
